Reference: ChEMBL document CHEMBL2016433 (Bioorg Med Chem, 2012)
Activity calls are given as the source filed them.

Key:
U-937 [1] = assay: Cytotoxicity against human U937 cells assessed as induction of cell death at 1 to 100 microM after 24 hrs by trypan blue exclusion method; type: functional, cell-based
U-937 [2] = assay: Induction of cell death in human U937 cells assessed at 1 to 100 microM after 24 hrs by trypan blue exclusion method relative to untreated control; type: functional
Outline: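 U937 cells (5×10^4 per well) exposed for 24 h at 37 °C, 5% CO₂ to 1 in 10 serial dilutions from 1 to 100 µM in RPMI-1640 with 5% FBS. Compounds came from 20 mM stocks in DMSO or medium. Controls got vehicle at equal amounts. Membrane-permeable cells were counted by trypan blue exclusion in a haemocytometer and expressed as percent. Mean and standard deviation from at least three determinations.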

U-937 [3] = assay: Induction of apoptosis in human U937 cells after 24 hrs by acridine orange staining based microscopy; type: functional, cell-based
Outline: (§1)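 U937 cells were treated for 24 h at 37 °C with 1–100 µM compound or vehicle, then stained with acridine orange. Over 600 cells were scored by fluorescence microscopy; apoptosis was defined as uniformly stained nuclei with chromatin condensation or nuclear fragmentation. Mean and SD of at least three determinations.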

HT-29 [4] = assay: Cytotoxicity against human HT-29 cells after 48 hrs by trypan blue exclusion assay; type: functional
Outline: (§2)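 Adherent HT-29, HepG2 and MCF7 cells were seeded in 96 wells with increasing concentrations and incubated 48 h at 37 °C, 5% CO₂. Trypan blue exclusion was done directly in the culture wells. CC30 is the concentration giving 30% cytotoxicity, from a best-fit curve versus log concentration.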

HepG2 [5] = assay: Cytotoxicity against human HepG2 cells after 48 hrs by trypan blue exclusion assay; type: functional; outline: as §2
U-937 [6] = assay: Induction of apoptosis in human U937 cells at 100 uM after 24 hrs by acridine orange staining based microscopy; type: functional, cell-based; outline: as §1
U-937 [7] = assay: Induction of apoptosis in human U937 cells assessed as hypodiploid nuclei after 24 hrs by propidium iodide based flow cytometry analysis; type: functional, cell-based
MOLT-3 [8] = assay: Induction of apoptosis in human MOLT3 cells after 24 hrs by acridine orange staining based fluorescence microscopy; type: functional
Outline: (§3)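 HeLa, MOLT-3 and THP-1 cells were treated with increasing concentrations for 24 h, then stained with acridine orange and more than 600 cells scored by fluorescence microscopy for condensed or fragmented nuclei. AC30 is the concentration giving 30% apoptotic cells, from a best-fit curve versus log concentration.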

HT-29 [9] = assay: Cytotoxicity against human HT-29 cells assessed as compound concentration causing 30% reduction in formazan product formation after 48 hrs by MTS assay; type: functional; conditions: HT-29, 48 h
Outline: (§4)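 HT-29, HepG2 and MCF7 cells were exposed to increasing concentrations for 48 h. MTS reagent was then added directly to the wells, incubated a further 4 h, and absorbance read at 490 nm. MAIC30 is the concentration reducing formazan formation by 30%, from a best-fit curve versus log concentration.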

U-937 [10] = assay: Cytostatic against human U937 cells assessed as reduction in absolute number of total cells after 24 hrs by haemocytometry; type: functional, cell-based
Outline: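 U937 cells, 5×10^4 per well in RPMI-1640 with 5% FBS, 2 mM L-glutamine and penicillin-streptomycin, were exposed to 1 in 10 serial dilutions from 100 µM to 1 µM (stocks 20 mM in DMSO or medium), or to vehicle, for 24 h at 37 °C in CO₂. Total cells were counted by haemocytometer; mean and SD of at least three determinations.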

U-937 [11] = assay: Induction of apoptosis in human U937 cells assessed as hypodiploid nuclei at 50 uM after 24 hrs by propidium iodide based flow cytometry analysis (reference value: 3.2%); type: functional
THP-1 [12] = assay: Cytotoxicity against human THP1 cells assessed as cell viability after 24 hrs; type: functional, cell-based; conditions: THP-1, 24 h
MCF7 [13] = assay: Cytotoxicity against human MCF7 cells after 48 hrs by trypan blue exclusion assay; type: functional; outline: as §2
PBMC [14] = assay: Induction of apoptosis in human PBMC cells assessed as hypodiploid nuclei at 50 uM after 48 hrs by propidium iodide based flow cytometry analysis (reference value: 4.7 %); type: cell-based
HT-29 [15] = assay: Cytotoxicity against human HT-29 cells assessed as cell viability after 48 hrs; type: functional, cell-based; conditions: HT-29, 48 h
Outline: (§5)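 HT-29, HepG2 and MCF7 cells were treated in wells with increasing concentrations for 48 h at 37 °C, 5% CO₂. Total cell count was taken by haemocytometer. IC50 is the concentration inhibiting total count by 50%, from a best-fit curve of the value versus log concentration.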

HepG2 [16] = assay: Cytotoxicity against human HepG2 cells assessed as cell viability after 48 hrs; type: functional, cell-based; conditions: HepG2, 48 h; outline: as §5
PBMC [17] = assay: Induction of apoptosis in human PBMC cells assessed as hypodiploid nuclei at 1 uM after 48 hrs by propidium iodide based flow cytometry analysis (reference value: 4.7 %); type: cell-based
U-937 [18] = assay: Induction of apoptosis in human U937 cells assessed as hypodiploid nuclei at 1 uM after 24 hrs by propidium iodide based flow cytometry analysis (reference value: 3.2%); type: functional
U-937 [19] = assay: Induction of apoptosis in human U937 cells assessed as hypodiploid nuclei at 100 uM after 24 hrs by propidium iodide based flow cytometry analysis (reference value: 3.2%); type: functional
MCF7 [20] = assay: Cytotoxicity against human MCF7 cells assessed as compound concentration causing 30% reduction in formazan product formation after 48 hrs by MTS assay; type: functional; conditions: MCF7, 48 h; outline: as §4
PBMC [21] = assay: Induction of apoptosis in human PBMC cells assessed as hypodiploid nuclei at 100 uM after 48 hrs by propidium iodide based flow cytometry analysis (reference value: 4.7 %); type: cell-based
MCF7 [22] = assay: Cytotoxicity against human MCF7 cells assessed as cell viability after 48 hrs; type: functional, cell-based; conditions: MCF7, 48 h; outline: as §5
MOLT-3 [23] = assay: Cytotoxicity against human MOLT3 cells after 24 hrs by trypan blue exclusion assay; type: functional
U-937 [24] = assay: Induction of apoptosis in human U937 cells assessed as hypodiploid nuclei at 10 uM after 24 hrs by propidium iodide based flow cytometry analysis (reference value: 3.2%); type: functional
PBMC [25] = assay: Induction of apoptosis in human PBMC cells assessed as hypodiploid nuclei at 10 uM after 48 hrs by propidium iodide based flow cytometry analysis (reference value: 4.7 %); type: cell-based
HepG2 [26] = assay: Cytotoxicity against human HepG2 cells assessed as compound concentration causing 30% reduction in formazan product formation after 48 hrs by MTS assay; type: functional; conditions: HepG2, 48 h; outline: as §4
THP-1 [27] = assay: Induction of apoptosis in human THP1 cells after 24 hrs by acridine orange staining based fluorescence microscopy; type: functional; outline: as §3
PBMC [28] = assay: Induction of apoptosis in human PBMC cells assessed as hypodiploid nuclei after 24 hrs by propidium iodide based flow cytometry analysis; type: cell-based
MOLT-3 [29] = assay: Cytotoxicity against human MOLT3 cells assessed as cell viability after 24 hrs; type: functional, cell-based; conditions: MOLT-3, 24 h
THP-1 [30] = assay: Cytotoxicity against human THP1 cells after 24 hrs by trypan blue exclusion assay; type: functional
U-937 [31] = assay: Induction of apoptosis in human U937 cells expressing pMEP assessed as expression of Bcl-2 protein at 1 to 100 uM by acridine orange based microscopy; type: functional, cell-based
Outline: (§6)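 U937 stable transfectants carrying murine bcl-2 (U937mBCL2) or empty pMEP vector were kept in medium with hygromycin B 50 µg/mL. They were treated for 24 h with compound or DMSO. Apoptotic nuclei were scored by fluorescence microscopy after acridine orange staining; mean and SD of three determinations.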

HeLa [32] = assay: Cytotoxicity against human HeLa cells after 24 hrs by trypan blue exclusion assay; type: functional
Outline: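 MOLT-3, THP-1 or HeLa cells were grown in RPMI 1640 with 5–10% FBS; for THP-1 the medium also held 10 mM HEPES, 1 mM pyruvate and 4.5 g/L glucose. Cells were seeded in 96 wells with increasing compound concentrations and incubated 24 h at 37 °C, 5% CO₂. CC30 is the concentration giving 30% trypan blue-positive cells, taken from a best-fit curve of y versus log x.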

HeLa [33] = assay: Cytotoxicity against human HeLa cells assessed as cell viability after 24 hrs; type: functional, cell-based
Outline: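 MOLT-3, THP-1 and HeLa cells were treated with increasing concentrations for 24 h at 37 °C, 5% CO₂. Total cells were counted by haemocytometer with trypan blue. IC50 is the concentration cutting total cell count by 50%, taken from a best-fit curve of the value versus log concentration.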

HeLa [34] = assay: Induction of apoptosis in human HeLa cells after 24 hrs by acridine orange staining based fluorescence microscopy; type: functional; outline: as §3
U-937 [35] = assay: Induction of apoptosis in human U937 cells expressing mouse Bcl-2 gene assessed as expression of Bcl-2 protein at 1 to 100 uM by acridine orange based microscopy; type: functional, cell-based; outline: as §6

SMILES: CC(=O)OC[C@H]1O[C@@H](SSCc2c(C)c(CSS[C@@H]3O[C@H](COC(C)=O)[C@@H](OC(C)=O)[C@H](OC(C)=O)[C@H]3OC(C)=O)c(C)c(CSS[C@@H]3O[C@H](COC(C)=O)[C@@H](OC(C)=O)[C@H](OC(C)=O)[C@H]3OC(C)=O)c2C)[C@H](OC(C)=O)[C@@H](OC(C)=O)[C@@H]1OC(C)=O
- Activity (U-937 [1]): Active
- Activity (U-937 [2]): 25%
- Activity (U-937 [3]): inactive

SMILES: CC(=O)OC[C@H]1O[C@@H](SSc2cccc(SS[C@@H]3O[C@H](COC(C)=O)[C@@H](OC(C)=O)[C@H](OC(C)=O)[C@H]3OC(C)=O)c2)[C@H](OC(C)=O)[C@@H](OC(C)=O)[C@@H]1OC(C)=O
- Activity (U-937 [1]): Active

SMILES: CCc1c(CSS[C@@H]2O[C@H](CO)[C@@H](O)[C@H](O)[C@H]2O)c(CC)c(CSS[C@@H]2O[C@H](CO)[C@@H](O)[C@H](O)[C@H]2O)c(CC)c1CSS[C@@H]1O[C@H](CO)[C@@H](O)[C@H](O)[C@H]1O
- Activity (U-937 [1]): Active
- Activity (U-937 [2]): 25%
- Activity (U-937 [3]): inactive

SMILES: CC(=O)OC[C@H]1O[C@@H](SSCc2cccc(CSS[C@@H]3O[C@H](COC(C)=O)[C@H](OC(C)=O)[C@H](OC(C)=O)[C@H]3OC(C)=O)c2)[C@H](OC(C)=O)[C@@H](OC(C)=O)[C@H]1OC(C)=O
- CC30 (HT-29 [4]): >100 µM
- Activity (U-937 [1]): Active
- CC30 (HepG2 [5]): 77 µM
- Activity (U-937 [6]): Active
- Activity (U-937 [7]): Dose-dependent effect
- AC30 (MOLT-3 [8]): 15 µM
- IC30 (HT-29 [9]): 12 µM
- Activity (U-937 [10]): Active
- Activity (U-937 [11]): 51%
- IC50 (THP-1 [12]): > 100 µM
- CC30 (MCF7 [13]): >100 µM
- Activity (PBMC [14]): 30.9%
- IC50 (HT-29 [15]): 60 µM
- IC50 (HepG2 [16]): 54 µM
- Activity (PBMC [17]): 4.9%
- Activity (U-937 [18]): 3.1%
- Activity (U-937 [19]): 91.2%
- IC30 (MCF7 [20]): 61 µM
- Activity (PBMC [21]): 31.2%
- IC50 (MCF7 [22]): 42 µM
- CC30 (MOLT-3 [23]): 54 µM
- Activity (U-937 [24]): 4.2%
- Activity (PBMC [25]): 7.4%
- IC30 (HepG2 [26]): 41 µM
- AC30 (THP-1 [27]): 92 µM
- Activity (PBMC [28]): Non-toxic
- Activity (U-937 [3]): Active
- IC50 (MOLT-3 [29]): > 100 µM
- CC30 (THP-1 [30]): >100 µM

SMILES: CC(=O)OC[C@H]1O[C@@H](SSCc2ccc(CSS[C@@H]3O[C@H](COC(C)=O)[C@H](OC(C)=O)[C@H](OC(C)=O)[C@H]3OC(C)=O)cc2)[C@H](OC(C)=O)[C@@H](OC(C)=O)[C@H]1OC(C)=O
- Activity (U-937 [31]): Active
- CC30 (HT-29 [4]): 61 µM
- Activity (U-937 [1]): Active
- CC30 (HepG2 [5]): 98 µM
- Activity (U-937 [6]): Active
- AC30 (MOLT-3 [8]): 24 µM
- IC30 (HT-29 [9]): 23 µM
- CC30 (HeLa [32]): >100 µM
- IC50 (THP-1 [12]): > 100 µM
- CC30 (MCF7 [13]): 69 µM
- IC50 (HeLa [33]): > 100 µM
- IC50 (HT-29 [15]): 63 µM
- IC50 (HepG2 [16]): 51 µM
- IC30 (MCF7 [20]): 63 µM
- IC50 (MCF7 [22]): 38 µM
- AC30 (HeLa [34]): 62 µM
- CC30 (MOLT-3 [23]): 29 µM
- Activity (U-937 [35]): inactive
- IC30 (HepG2 [26]): 30 µM
- AC30 (THP-1 [27]): 88 µM
- IC50 (MOLT-3 [29]): > 100 µM
- CC30 (THP-1 [30]): 93 µM

SMILES: CC(=O)OC[C@H]1O[C@@H](SSCc2cccc(CSS[C@@H]3O[C@H](COC(C)=O)[C@@H](OC(C)=O)[C@H](OC(C)=O)[C@H]3OC(C)=O)c2)[C@H](OC(C)=O)[C@@H](OC(C)=O)[C@@H]1OC(C)=O
- Activity (U-937 [1]): Active
- Activity (U-937 [10]): Active
- Activity (U-937 [3]): Active
